Test results: ChEMBL document CHEMBL1667761, “3-benzylamino-β-carboline derivatives induce apoptosis through G2/M arrest in human carcinoma cells HeLa S-3” (Eur J Med Chem, 2011)
The source made the active and inactive calls. The calls are words filed in the database; no cut-off is given here.

Assays:
[1] = Antitumor activity against human HeLaS3 cells after 24 to 72 hrs by MTT assay; assay type: functional, cell-based, HeLa S3
Procedure, shortened: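 HeLa S-3 cells (MEM, 10% FBS, HEPES, NEAA, 2 mM L-glutamine, 5% CO2, 37 °C) seeded at 2 × 10⁴ cells/ml and cultured 3 h before exposure for 24–72 h at 37 °C. MTT (2 mg/ml) added for 4 h at 37 °C, formazan dissolved in DMSO, A540 read. Viability is expressed as % of control. IC50 is the concentration giving 50% growth inhibition, mean ± S.D. of four independent experiments run in triplicate.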

HeLa S3 [2] = assay: Induction of apoptosis in human HeLaS3 cells assessed as cleaved caspase-3 at 5 times IC50 by Western blot method; assay type: functional, cell-based
Procedure, shortened: (§1)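 HeLa S-3 cells treated for 24 h at 5-fold the IC50, alongside non-treated controls. Cells lysed in RIPA buffer (pH 8.0) with protease inhibitors and the whole-cell extract separated by SDS-PAGE, then transferred to PVDF. Blots blocked in 5% skim milk/TTBS and probed with anti-cdc2, cdk2 or cleaved caspase-3 antibodies (1:1000). β-actin (1:5000) served as loading control. Detection by HRP secondary antibody and ECL.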

[3] = Cell cycle arrest in human HeLaS3 cells assessed as increase in cdc2 protein level at 5 times IC50 by Western blot method; assay type: functional, cell-based; settings: HeLa S3; procedure, shortened: as §1
[4] = Cell cycle arrest in human HeLaS3 cells assessed as accumulation at G1 phase at 5 uM after 24 hrs by flow cytometry; assay type: functional, cell-based; settings: HeLa S3
Procedure, shortened: (§2)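 HeLa S-3 cells exposed for 6, 12 or 24 h. Cells washed twice in ice-cold PBS, fixed in ice-cold 70% ethanol, and resuspended with 0.1 mg/ml RNase. Stained with […] PI and analysed by flow cytometry. Phase distribution (sub-G1, G1, S, G2/M) is reported as percentage of cells. Controls were untreated.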

[5] = Cell cycle arrest in human HeLaS3 cells assessed as accumulation at G1 phase at 5 uM after 12 hrs by flow cytometry; assay type: functional, cell-based; settings: HeLa S3; procedure, shortened: as §2
[6] = Cell cycle arrest in human HeLaS3 cells assessed as accumulation at S phase at 5 uM after 24 hrs by flow cytometry; assay type: functional, cell-based; settings: HeLa S3; procedure, shortened: as §2
HeLa S3 [7] = assay: Induction of apoptosis in human HeLaS3 cells assessed as appearance of fragmented nuclei at 5 times IC50 after 48 hrs by Hoechst staining; assay type: functional, cell-based
Procedure, shortened: (§3)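 Stained with Hoechst 33342 (1 µg/ml) for 40 min at 37 °C. Nuclei were examined by confocal laser microscopy, and apoptosis was scored from chromatin condensation and fragmented nuclei.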

[8] = Cell cycle arrest in human HeLaS3 cells assessed as accumulation at G2/M phase at 5 uM after 12 hrs by flow cytometry; assay type: functional, cell-based; settings: HeLa S3; procedure, shortened: as §2
[9] = Cell cycle arrest in human HeLaS3 cells assessed as accumulation at sub-G1 phase at 5 uM after 6 hrs by flow cytometry; assay type: functional, cell-based; settings: HeLa S3; procedure, shortened: as §2
[10] = Cell cycle arrest in human HeLaS3 cells assessed as accumulation at G2/M phase at 1 uM after 6 hrs by flow cytometry; assay type: functional, cell-based; settings: HeLa S3; procedure, shortened: as §2
[11] = Cell cycle arrest in human HeLaS3 cells assessed as accumulation at sub-G1 phase at 1 uM after 12 hrs by flow cytometry; assay type: functional, cell-based; settings: HeLa S3; procedure, shortened: as §2
[12] = Cell cycle arrest in human HeLaS3 cells assessed as accumulation at G2/M phase at 5 uM after 6 hrs by flow cytometry; assay type: functional, cell-based; settings: HeLa S3; procedure, shortened: as §2
[13] = Cell cycle arrest in human HeLaS3 cells assessed as accumulation at G2/M phase at 1 uM after 12 hrs by flow cytometry; assay type: functional, cell-based; settings: HeLa S3; procedure, shortened: as §2
[14] = Cell cycle arrest in human HeLaS3 cells assessed as accumulation at S phase at 1 uM after 12 hrs by flow cytometry; assay type: functional, cell-based; settings: HeLa S3; procedure, shortened: as §2
[15] = Cell cycle arrest in human HeLaS3 cells assessed as accumulation at G1 phase at 5 uM after 6 hrs by flow cytometry; assay type: functional, cell-based; settings: HeLa S3; procedure, shortened: as §2
[16] = Cell cycle arrest in human HeLaS3 cells assessed as accumulation at sub-G1 phase at 5 uM after 12 hrs by flow cytometry; assay type: functional, cell-based; settings: HeLa S3; procedure, shortened: as §2
[17] = Cell cycle arrest in human HeLaS3 cells assessed as accumulation at sub-G1 phase at 5 uM after 24 hrs by flow cytometry; assay type: functional, cell-based; settings: HeLa S3; procedure, shortened: as §2
[18] = Cell cycle arrest in human HeLaS3 cells assessed as accumulation at S phase at 5 uM after 6 hrs by flow cytometry; assay type: functional, cell-based; settings: HeLa S3; procedure, shortened: as §2
[19] = Cell cycle arrest in human HeLaS3 cells assessed as accumulation at G2/M phase at 1 uM after 24 hrs by flow cytometry; assay type: functional, cell-based; settings: HeLa S3; procedure, shortened: as §2
[20] = Cell cycle arrest in human HeLaS3 cells assessed as accumulation at G1 phase at 1 uM after 12 hrs by flow cytometry; assay type: functional, cell-based; settings: HeLa S3; procedure, shortened: as §2
[21] = Cell cycle arrest in human HeLaS3 cells assessed as accumulation at G2/M phase at 5 uM after 24 hrs by flow cytometry; assay type: functional, cell-based; settings: HeLa S3; procedure, shortened: as §2
[22] = Cell cycle arrest in human HeLaS3 cells assessed as accumulation at sub-G1 phase at 1 uM after 6 hrs by flow cytometry; assay type: functional, cell-based; settings: HeLa S3; procedure, shortened: as §2
[23] = Cell cycle arrest in human HeLaS3 cells assessed as accumulation at S phase at 1 uM after 24 hrs by flow cytometry; assay type: functional, cell-based; settings: HeLa S3; procedure, shortened: as §2
[24] = Cell cycle arrest in human HeLaS3 cells assessed as effect on cdk2 protein level at 5 times IC50 by Western blot method; assay type: functional, cell-based; settings: HeLa S3; procedure, shortened: as §1
[25] = Cell cycle arrest in human HeLaS3 cells assessed as accumulation at S phase at 5 uM after 12 hrs by flow cytometry; assay type: functional, cell-based; settings: HeLa S3; procedure, shortened: as §2
HeLa S3 [26] = assay: Induction of apoptosis in human HeLaS3 cells assessed as DNA fragmentation after 24 hrs by agarose gel electrophoresis; assay type: functional, cell-based
Procedure, shortened: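 HeLa S-3 cells exposed for 12–48 h, then pellets lysed in 0.6% sarcosine, 20 mM Tris-HCl pH 7.4, 20 mM EDTA. Lysate treated with RNase A for 2 h at 50 °C, then proteinase K overnight at 50 °C. DNA extracted with phenol/chloroform, run on 2% agarose in TAE at 50 V, stained with ethidium bromide, and visualised under UV.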

[27] = Cell cycle arrest in human HeLaS3 cells assessed as accumulation at G1 phase at 1 uM after 24 hrs by flow cytometry; assay type: functional, cell-based; settings: HeLa S3; procedure, shortened: as §2
[28] = Cell cycle arrest in human HeLaS3 cells assessed as accumulation at sub-G1 phase at 1 uM after 24 hrs by flow cytometry; assay type: functional, cell-based; settings: HeLa S3; procedure, shortened: as §2
[29] = Cell cycle arrest in human HeLaS3 cells assessed as accumulation at S phase at 1 uM after 6 hrs by flow cytometry; assay type: functional, cell-based; settings: HeLa S3; procedure, shortened: as §2
HeLa S3 [30] = assay: Induction of apoptosis in human HeLaS3 cells assessed as appearance of fragmented nuclei at 10 times IC50 after 48 hrs by Hoechst staining; assay type: functional, cell-based; procedure, shortened: as §3
[31] = Cell cycle arrest in human HeLaS3 cells assessed as accumulation at G1 phase at 1 uM after 6 hrs by flow cytometry; assay type: functional, cell-based; settings: HeLa S3; procedure, shortened: as §2

Q: For `CNc1cc2c(cn1)[nH]c1ccccc12`, which IC50 ([1]; Homo sapiens, HeLa S3) is on record?
A: 101 µM

Q: With `CC(C)(C)OC(=O)NCCOc1cccc(CNc2cc3c(cn2)[nH]c2ccccc23)c1` as the compound, how does the IC50 ([1]; Homo sapiens, HeLa S3) read?
A: 16 µM

Q: For `C[n+]1cc2[nH]c3ccccc3c2cc1NCc1ccccc1` [listing 1 of 2 here], which IC50 ([1]; hela s3) is on record?
A: 99 µM

Q: Which IC50 ([1]; Homo sapiens, HeLa S3) does the source give for `CC(C)(C)CNc1cc2c(cn1)[nH]c1ccccc12` here?
A: 17 µM

Q: For `c1ccc(CNc2cc3c(cn2)[nH]c2ccccc23)cc1`, which Activity (HeLa S3 [2]) is on record?
A: Active

Q: And the IC50 ([1]; Homo sapiens, HeLa S3)?
A: 0.12 µM

Q: And the Activity [3]?
A: Active

Q: And the Activity [4]?
A: 4.9%

Q: And the Activity [5]?
A: 13.8%

Q: And the Activity [6]?
A: 3.9%

Q: And the Activity (HeLa S3 [7])?
A: Active

Q: What about the Activity [8] of the same compound?
A: 68.1%

Q: And the Activity [9]?
A: 3.3%

Q: And the Activity [10]?
A: 46.1%

Q: And the Activity [11]?
A: 3.7%

Q: What about the Activity [12] of the same compound?
A: 47.3%

Q: And the Activity [13]?
A: 84.3%

Q: And the Activity [14]?
A: 9.4%

Q: What about the Activity [15] of the same compound?
A: 34%

Q: What about the Activity [16] of the same compound?
A: 3%

Q: What about the Activity [17] of the same compound?
A: 8.3%

Q: What about the Activity [18] of the same compound?
A: 12.2%

Q: And the Activity [19]?
A: 92.2%

Q: What about the Activity [20] of the same compound?
A: 2.9%

Q: And the Activity [21]?
A: 80.5%

Q: What about the Activity [22] of the same compound?
A: 3.8%

Q: And the Activity [23]?
A: 2.6%

Q: What about the Activity [24] of the same compound?
A: inactive

Q: What about the Activity [25] of the same compound?
A: 12.5%

Q: And the Activity (HeLa S3 [26])?
A: Active

Q: What about the Activity [27] of the same compound?
A: 1.1%

Q: What about the Activity [28] of the same compound?
A: 3.7%

Q: What about the Activity [29] of the same compound?
A: 19%

Q: What about the Activity (HeLa S3 [30]) of the same compound?
A: Active

Q: What about the Activity [31] of the same compound?
A: 31.5%

Q: For `CCNc1cc2c3ccccc3nc-2c[nH]1`, which IC50 ([1]; Homo sapiens, HeLa S3) is on record?
A: 19 µM

Q: With `COC(=O)c1cccc(CNc2cc3c(cn2)[nH]c2ccccc23)c1` as the compound, how does the IC50 ([1]; Homo sapiens, HeLa S3) read?
A: 17 µM

Q: Which IC50 ([1]; hela s3) does the source give for `C[n+]1cc2[nH]c3ccccc3c2cc1NCc1ccccc1` [listing 2 of 2 here] here?
A: 9.9 µM

Q: Which IC50 ([1]; Homo sapiens, HeLa S3) does the source give for `c1ccc(CCNc2cc3c(cn2)[nH]c2ccccc23)cc1` here?
A: 22 µM
